ChEMBL document CHEMBL4613305, “Chiral Separation, X-ray Structure, and Biological Evaluation of a Potent and Reversible Dual Binding Site AChE Inhibitor” (ACS Med Chem Lett, 2020)

Assays:
Acetylcholinesterase [1] = biological target: T1, Acetylcholinesterase (Homo sapiens, UniProt P22303); experiment: Inhibition of human AChE using acetylthiocholineiodide as substrate measured for every 30 sec for 5 mins by Ellman's method
Cholinesterase [2] = biological target: T2, Cholinesterase (Homo sapiens, UniProt P06276); experiment: Inhibition of human BChE using butyrylthiocholineiodide as substrate measured for every 30 sec for 5 mins by Ellman's method
Outline: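 Values are mean ± SEM of three independent experiments.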

Acetylcholinesterase [3] = biological target: T1, Acetylcholinesterase; experiment: Mixed type inhibition of human AChE using acetylthiocholineiodide as substrate measured for every 30 sec for 5 mins by Ellman's method
Cholinesterase [4] = biological target: T2, Cholinesterase; experiment: Inhibition of human BChE using butyrylthiocholineiodide as substrate at 10 uM measured for every 30 sec for 5 mins by Ellman's method relative to control
Outline: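 Single-concentration test, reported as % inhibition at 10 μM. Values are mean ± SEM of three independent experiments.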

[5] = biological target: Cholinesterases; ACHE & BCHE (Homo sapiens) (UniProt P06276+P22303); experiment: Selectivity index, ratio of IC50 for human BChE to IC50 for human AChE; format: protein assay
[6] = Efflux ratio of apparent permeability across basolateral to apical side to apical to basolateral side in MDCK-MDR1 cells at 75 uM incubated for 2 hrs by UV-spectroscopy; format: ADME, cell-based, Canis lupus familiaris; conditions: dog
Outline: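 MDCK-MDR1 monolayers expressing the P-gp efflux system. Apparent permeability was measured in both directions, apical→basolateral and basolateral→apical. Efflux ratio calculated as Papp BL / Papp AP. Papp values are mean ± SEM of three independent experiments.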

[7] = Cytotoxicity against human HepG2 cells assessed as cell viability at 20 to 100 uM incubated for 2 hrs by MTT assay relative to control; format: cell-based; conditions: read-out: Activity
Outline: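 HepG2 human liver cancer cells were exposed to 20–100 μM for 2 h. Viability was read by MTT reduction, expressed as % of untreated control cells in DMEM. Values are mean ± SEM of six replicates. Difference from control was tested by Student's t test (p < 0.01).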

[8] = Cytotoxicity against MDCK-MDR1 cells assessed as cell viability at 100 uM incubated for 24 hrs by MTT assay relative to control; format: ADME, cell-based, Canis lupus familiaris; conditions: dog, read-out: Activity
[9] = Cytotoxicity against MDCK-MDR1 cells assessed as cell viability at 100 uM incubated for 72 hrs by MTT assay relative to control; format: ADME, cell-based, Canis lupus familiaris; conditions: dog, read-out: Activity
[10] = Apparent permeability across apical to basolateral side in MDCK-MDR1 cells at 75 uM incubated for 2 hrs by UV-spectroscopy; format: ADME, cell-based, Canis lupus familiaris; conditions: dog
Outline: (§1)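 MDCK-MDR1 monolayers expressing the P-gp efflux system. Apparent permeability (Papp) was measured in both directions: apical to basolateral, and basolateral to apical. Efflux ratio = Papp BL/Papp AP. Values are mean ± SEM of three independent experiments.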

[11] = Apparent permeability across basolateral to apical side in MDCK-MDR1 cells at 75 uM incubated for 2 hrs by UV-spectroscopy; format: ADME, cell-based, Canis lupus familiaris; conditions: dog; outline: as §1
MDCK-MDR1 = experiment: Cytotoxicity against MDCK-MDR1 cells assessed as cell viability incubated for 72 hrs by MTT assay relative to control; format: ADME, cell-based; conditions: Canis lupus familiaris, MDCK-MDR1, 72 h
Acetylcholinesterase [12] = biological target: T1, Acetylcholinesterase; experiment: Potency index, ratio of Ki of donepezil to Ki of compound for mixed type inhibition of human AChE using acetylthiocholineiodide as substrate measured for every 30 sec for 5 mins by Ellman's method

T2 sequence (P06276 whole entry): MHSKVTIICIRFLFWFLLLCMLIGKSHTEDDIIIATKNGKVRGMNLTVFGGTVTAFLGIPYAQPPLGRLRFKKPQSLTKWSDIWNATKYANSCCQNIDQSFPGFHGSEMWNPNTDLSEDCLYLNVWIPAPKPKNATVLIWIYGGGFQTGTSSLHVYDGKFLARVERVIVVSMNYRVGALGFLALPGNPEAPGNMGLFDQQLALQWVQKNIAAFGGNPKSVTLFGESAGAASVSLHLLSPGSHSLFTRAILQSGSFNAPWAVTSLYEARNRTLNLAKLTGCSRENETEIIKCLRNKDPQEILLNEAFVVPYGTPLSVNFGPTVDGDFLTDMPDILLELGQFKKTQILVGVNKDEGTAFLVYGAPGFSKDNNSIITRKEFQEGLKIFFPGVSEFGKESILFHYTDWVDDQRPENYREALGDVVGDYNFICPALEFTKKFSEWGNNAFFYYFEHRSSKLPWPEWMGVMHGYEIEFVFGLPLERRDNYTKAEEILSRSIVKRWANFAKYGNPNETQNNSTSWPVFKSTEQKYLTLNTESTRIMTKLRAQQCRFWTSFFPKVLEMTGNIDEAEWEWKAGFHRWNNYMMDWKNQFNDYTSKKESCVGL
T1 sequence (P22303 whole entry): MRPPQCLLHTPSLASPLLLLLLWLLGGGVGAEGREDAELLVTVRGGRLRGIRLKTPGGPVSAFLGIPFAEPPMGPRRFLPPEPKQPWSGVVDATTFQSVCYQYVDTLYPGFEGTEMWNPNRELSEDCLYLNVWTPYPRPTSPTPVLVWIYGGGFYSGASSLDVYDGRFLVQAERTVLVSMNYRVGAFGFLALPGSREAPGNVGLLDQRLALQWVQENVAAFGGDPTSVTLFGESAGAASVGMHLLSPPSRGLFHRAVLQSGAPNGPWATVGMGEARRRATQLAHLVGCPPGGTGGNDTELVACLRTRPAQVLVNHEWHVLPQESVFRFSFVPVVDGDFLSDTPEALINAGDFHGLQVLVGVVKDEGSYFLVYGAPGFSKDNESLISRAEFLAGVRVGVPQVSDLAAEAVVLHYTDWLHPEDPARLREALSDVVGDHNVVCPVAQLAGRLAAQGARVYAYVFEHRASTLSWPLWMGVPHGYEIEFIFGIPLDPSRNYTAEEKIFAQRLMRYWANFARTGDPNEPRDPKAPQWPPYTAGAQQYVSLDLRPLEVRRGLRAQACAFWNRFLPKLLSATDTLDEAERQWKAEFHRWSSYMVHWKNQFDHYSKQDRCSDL
Chain of Cholinesterases; ACHE & BCHE (Homo sapiens) (P06276 whole entry, looked up): as the sequence (P06276 whole entry) above
Chain of Cholinesterases; ACHE & BCHE (Homo sapiens) (P22303 whole entry, looked up): as the sequence (P22303 whole entry) above

Compound	IC50 (Acetylcholinesterase [1]) [nM]	IC50 (Cholinesterase [2]) [nM]	Ki (Acetylcholinesterase [3]) [nM]	other results
COc1cc2cc(NC(=O)[C@H]3CCC[C@@H](NCc4ccccc4)C3)c(=O)oc2cc1OC	380	2330	93.4	–
COc1cc2cc(NC(=O)CCCNCc3ccccc3)c(=O)oc2cc1OC	748	181	–	–
COc1cc2cc(NC(=O)C3CCN(Cc4ccccc4)CC3)c(=O)oc2cc1OC	223	–	–	inhibition (Cholinesterase [4]): 21%
COc1cc2cc(NC(=O)[C@@H]3CCC[C@H](NCc4ccccc4)C3)c(=O)oc2cc1OC	19.2	14100	19.1	Ratio IC50 [5]: 730
COc1cc2cc(NC(=O)[C@H]3CCC[C@@H](NCc4ccccc4)C3)c(=O)oc2cc1OC (racemic) [listing 1 of 2 here]	36.5	6250	46.6	efflux ratio at 2 h, 75 µM [6]: 0.22; viability at 2 h, up to 100 µM [7]: 80 to 90%; viability at 24 h, 100 µM [8]: 60%; viability at 72 h, 100 µM [9]: 37%; Papp A→B at 2 h, 75 µM [10]: 37 ×10⁻⁶ cm/s; Papp B→A at 2 h, 75 µM [11]: 8.4 ×10⁻⁶ cm/s; IC50 (MDCK-MDR1): 30000 nM
COc1cc2cc(NC(=O)[C@H]3CCC[C@@H](NCc4ccccc4)C3)c(=O)oc2cc1OC (racemic) [listing 2 of 2 here]	–	–	–	Ratio Ki (Acetylcholinesterase [12]): 4
CN1C(=O)CN=C(c2ccccc2)c2cc(Cl)ccc21 [DIAZEPAM]	–	–	–	efflux ratio at 2 h, 75 µM [6]: 0.7
